Data set [1] addresses T1, BAG family molecular chaperone regulator 3 (Homo sapiens, UniProt O95817). Description: Binding affinity to full length recombinant human BAG3 assessed as dissociation constant by SPR analysis. For orientation: In SPR one partner is held on a chip, and binding of the other changes the refractive index at the surface.
The subject of data set [2] is HeLa. Briefly: Cytotoxicity against human HeLa cells assessed as mortality rate at 10 to 50 uM incubated for 72 hrs by MTT assay relative to control. The format is functional. To be noted: dose 10-50 µM. The essentials:
(§1)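 MTT reduction assay. Cells grown in DMEM/high glucose with 10 % FBS, 2 mM glutamine and penicillin/streptomycin at 37 °C, 5 % CO2. HeLa seeded at 3.5×10^3 and HaCaT at 5.0×10^3 cells/well, in triplicate. After 24 h attachment, compounds added at 10 and 50 μM for 72 h. Controls: 0.1 % DMSO (negative) and 10 % DMSO (positive). MTT added for 3 h at 37 °C, formazan dissolved in DMF/SDS (pH 4.5), absorbance read at 570 nm. Three independent experiments.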

The test system of data set [3] is HaCaT. Description: Cytotoxicity against human HaCaT cells assessed as mortality rate at 50 uM incubated for 72 hrs by MTT assay relative to control. The class given is toxicity, cell-based. The essentials:
as §1

Data set [4] addresses T1, BAG family molecular chaperone regulator 3. Description: Binding affinity to recombinant human BAG3 domain assessed as dissociation constant by SPR analysis.
Data set [5] relates to HeLa. Description: Cytotoxicity against human HeLa cells assessed as cell viability incubated for 72 hrs by MTT assay. (In general: Tetrazolium assays rely on reduction of a dye to a coloured formazan, in cell work by metabolically active cells.)
Data set [6] deals with HaCaT. Description: Cytotoxicity against human HaCaT cells assessed as mortality at 10 to 50 uM incubated for 72 hrs by MTT assay. Conditions: dose 10-50 µM. The format is toxicity, cell-based.
Data set [7] deals with HaCaT. Description: Cytotoxicity against human HaCaT cells at 10 to 50 uM incubated for 24 hrs by MTT assay. The format is toxicity, cell-based. To be noted: dose 10-50 µM. The essentials: (§2)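 HaCaT keratinocytes seeded at 5.0×10^3 cells/well in triplicate and allowed to attach for 24 h. Exposed to 10 and 50 μM for 24, 48 or 72 h with 0.1 % DMSO control, then read by MTT reduction (3 h, 37 °C) with absorbance at 570 nm.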

The test system of data set [8] is HaCaT. Briefly: Cytotoxicity against human HaCaT cells at 10 to 50 uM incubated for 48 hrs by MTT assay. The class given is toxicity, cell-based. To be noted: dose 10-50 µM. The essentials:
as §2

Data set [9] has as its system HaCaT. Description: Cytotoxicity against human HaCaT cells at 10 to 50 uM incubated for 72 hrs by MTT assay. The class given is toxicity, cell-based. To be noted: dose 10-50 µM. In short, it runs like this: as §2
A short description of data set [10]: (§3) Binding affinity to recombinant human HSP70 assessed as dissociation constant by SPR analysis. In short, it runs like this:
(§4)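 HSP70 amine-coupled on CM5 chip from 0.045 µg µl⁻¹ in 10 mM acetate pH 4.5, density 20 kRU, with unmodified reference surface. Compounds from 10 mM DMSO stocks diluted 1:20 in PBS-P (final 5.0 % DMSO), 10 concentrations by 1:2 dilution spanning 0–100 µM. Run at 25 °C, 20 µL/min, 90 s association, 400 s dissociation; KD reported ± SD.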

Data set [11] deals with HeLa. Briefly: Induction of cell cycle arrest in human HeLa cells assessed as increase in hypodiploid nuclei at 10 to 50 uM incubated for 72 hrs by PI staining based flow cytometry analysis. Conditions: dose 10-50 µM. The class given is functional. The essentials:
(§5)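 HeLa cells (1×10^5/well) adhered 24 h, then treated 72 h with 10, 25 and 50 μM (reference inhibitor 1, 5, 10 μM), with 0.1 % DMSO negative and 10 % positive controls. Dead and live cells pooled, stained with 50 mg/L PI in 0.1 % citrate/0.1 % Triton X-100 for 30 min at 4 °C in the dark. Sub-G0/G1 percentage measured by flow cytometry, debris gated out.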
A general note: Flow cytometry measures light scatter and fluorescence of single cells or particles in a stream.

For data set [12], the system named is HeLa. Description: Induction of apoptosis in human HeLa cells assessed as increase in apoptotic cells incubated for 72 hrs by Annexin V-FITC/PI staining based flow cytometry analysis. The class given is functional, cell-based. To be noted: dose 20-50 µM. In short, it runs like this:
(§6)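 HeLa cells (2×10^4) incubated 72 h at 20–50 μM. Stained with Annexin V-FITC and PI for 15 min at RT, then analysed by flow cytometry. Reported as percentage of live, apoptotic and necrotic cells versus control, mean ± SD of three independent experiments.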

The subject of data set [13] is HeLa. Description: Induction of apoptosis in human HeLa cells assessed as increase in apoptotic cells at 50 uM incubated for 72 hrs by Annexin V-FITC/PI staining based flow cytometry analysis relative to control. The format is functional. The essentials: as §6
Data set [14] relates to HeLa. Briefly: Induction of apoptosis in human HeLa cells assessed as increase in apoptotic cells at 30 uM incubated for 72 hrs by Annexin V-FITC/PI staining based flow cytometry analysis relative to control. The format is functional. The essentials:
as §6

The test system of data set [15] is HeLa. Briefly: Induction of apoptosis in human HeLa cells assessed as increase in apoptotic cells at 20 uM incubated for 72 hrs by Annexin V-FITC/PI staining based flow cytometry analysis relative to control. The format is functional. In short, it runs like this:
as §6

Data set [16] has as its system HeLa. Description: Induction of apoptosis in human HeLa cells assessed as increase in caspase 3 expression incubated for 72 hrs by flow cytometry analysis. The format is functional, cell-based. To be noted: dose 10-50 µM. In short, it runs like this:
(§7)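 HeLa cells (2.5×10^5/well) treated 24 h after seeding for 72 h at 10, 25, 50 μM (reference inhibitor 10 μM) or 0.1 % DMSO. Fixed in 1 % formaldehyde (20 min, 4 °C), permeabilized with 0.1 % Triton, stained with anti-caspase 3, anti-caspase 9 or anti-p21 plus secondary antibodies. Read by flow cytometry as percentage of positive cells.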

In data set [17] the test system is HeLa. Description: Induction of apoptosis in human HeLa cells assessed as increase in caspase 9 expression incubated for 72 hrs by flow cytometry analysis. The class given is functional, cell-based. Conditions: dose 10-50 µM. In short, it runs like this:
as §7

The test system of data set [18] is HeLa. Briefly: Upregulation of p21 expression in human HeLa cells incubated for 72 hrs by flow cytometry analysis. The format is functional, cell-based. Conditions: dose 10-50 µM. The essentials:
as §7

The subject of data set [19] is HeLa. Description: Downregulation of FOXM1 expression in human HeLa cells at 50 uM incubated for 72 hrs by Western blot analysis. The class given is functional, cell-based.
Data set [20] deals with HeLa. Description: Downregulation of FOXM1 expression in human HeLa cells incubated for 72 hrs by Western blot analysis. The class given is functional, cell-based. In short, it runs like this: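 HeLa cells treated 72 h at 30 and 15 μM. Lysates (30 μg protein) separated on 10 % SDS-PAGE and blotted with anti-FOXM1 (1:500), β-tubulin as loading control. Detection by ECL, quantified by densitometry.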

The species entered for data set [21] is Homo sapiens. Briefly: Inhibition of Hsp70 (unknown origin) ATPase activity assessed as residual activity at 10 uM by ATPase activity incubated for 1 hr by ADP-glo assay relative to control. The essentials:
(§8)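 HSP70 ATPase assay by ADP-Glo. HSP70 plus HSP40 pre-incubated with compound for 30 min at RT, then ATP added and reacted 1 h at 30 °C with 1 % DMSO final. ADP-Glo reagent added for 1 h, then detection reagent for 20 min, and luminescence read. Activity scaled between no-compound (100 %) and no-HSP70 (0 %) wells; run in duplicates.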

For data set [22], the species on record is Homo sapiens. Briefly: Inhibition of Hsp70 (unknown origin) ATPase activity assessed as residual activity at 50 uM by ATPase activity incubated for 1 hr by ADP-glo assay relative to control. The essentials: as §8
The test system of data set [23] is HeLa. Description: Induction of cell cycle arrest in human HeLa cells assessed as increase in hypodiploid nuclei incubated for 72 hrs by PI staining based flow cytometry analysis. The format is functional. To be noted: dose 1-10 µM. The essentials:
as §5

Another data set deals with A549. Briefly: Cytotoxicity against human A549 cells assessed as cell viability incubated for 72 hrs by MTT assay. To be noted: A549, 72 h. The class given is functional, cell-based.
Another data set deals with A-375. Briefly: Cytotoxicity against human A-375 cells assessed as cell viability incubated for 72 hrs by MTT assay. The class given is functional, cell-based. Conditions: A-375, 72 h.
The species entered for data set [24] is Homo sapiens. The description is as §3. In short, it runs like this:
as §4

Data set [25] is described as follows: Solubility of compound. The format is physicochemical.

We go through 13 compounds from ChEMBL document CHEMBL6114987, “Identification of the first-in-class dual inhibitor targeting BAG3 and HSP70 proteins to disrupt multiple chaperone pathways” (Eur J Med Chem, 2025).

The source made the active and inactive calls. The calls are words filed in the database; no cut-off is given here. Bounds are passed on as bounds.

T1 sequence (O95817 whole entry): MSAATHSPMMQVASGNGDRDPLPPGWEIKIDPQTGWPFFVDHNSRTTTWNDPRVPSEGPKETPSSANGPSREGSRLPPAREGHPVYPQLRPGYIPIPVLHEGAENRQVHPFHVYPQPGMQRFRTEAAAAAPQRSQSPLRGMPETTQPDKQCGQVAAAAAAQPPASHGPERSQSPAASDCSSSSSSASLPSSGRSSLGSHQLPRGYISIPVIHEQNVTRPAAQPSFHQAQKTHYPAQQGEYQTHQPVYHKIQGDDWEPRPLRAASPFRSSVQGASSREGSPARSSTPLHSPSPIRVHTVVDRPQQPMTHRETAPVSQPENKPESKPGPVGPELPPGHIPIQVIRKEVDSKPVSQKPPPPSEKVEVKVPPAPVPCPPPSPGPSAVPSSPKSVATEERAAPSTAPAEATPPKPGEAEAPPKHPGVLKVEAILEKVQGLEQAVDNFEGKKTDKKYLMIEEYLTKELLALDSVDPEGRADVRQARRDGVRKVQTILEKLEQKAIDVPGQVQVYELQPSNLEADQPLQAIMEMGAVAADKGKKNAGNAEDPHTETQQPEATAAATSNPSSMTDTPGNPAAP

With `Cc1ccc(S(=O)(=O)CNC(=O)C(c2ccccc2Br)N(Cc2ccccc2)C(=O)Cn2cc(-c3ccccc3)nn2)cc1` (stereo not given), the result in data set [1] was inactive.

For the compound `CCCCNC(=O)C(c1ccc2cn[nH]c2c1)N(CC(C)CC)C(=O)Cn1cc(-c2cc(C)ccc2C)nn1` (stereo not given), the mortality (in general, the share of the test organisms that died) came out at 70% in the data set on HeLa [2] and 60% in the data set with HaCaT [3].

Take `CCCCNC(=O)C(c1ccccc1Br)N(C(=O)Cn1cc(CCC(C)C)nn1)c1ccc(Cl)cc1` (stereo not given): the outcome in [1] was inactive.

Turning to `CCCCNC(=O)C(c1ccc(Cl)nc1)N(CC(C)CC)C(=O)Cn1cc(C(C)(O)c2ccc(F)cc2)nn1` (stereo not given), in data set [1], the outcome was inactive. For the same compound, the Kd (in general, the constant that tells how readily two partners part at equilibrium) in data set [4] is reported as “Not_determined”.

Regarding `CCCCNC(=O)C(c1ccccc1Br)N(Cc1ccccc1)C(=O)Cn1cc(-c2ccccc2)nn1` (stereo not given), the result in data set [1] was inactive.

Consider `CCCCNC(=O)C(c1c[nH]c(=O)[nH]c1=O)N(CC(C)CC)C(=O)Cn1cc(-c2cc(C)c(C)cc2C)nn1` (stereo not given), for which the IC50 (in general, the point on the concentration scale where inhibition reaches its midpoint) in the data set with HeLa [5] was found to be 49.5 µM. Moreover, in the data set with HeLa [2], the mortality is 70%. Moreover, the Activity result was “Non-toxic” in the data set with HaCaT [6]; “Non-toxic” with HaCaT [7]; “Non-toxic” with HaCaT [8]; “Non-toxic” with HaCaT [9]; “Dose-dependent-effect” in the data set with HeLa [12]; 26.2% in the data set on HeLa [13]. In addition, the Activity in the data set with HeLa [14] was 23%; with HeLa [15], 18.6%; with HeLa [16], “Dose-dependent-effect”; with HeLa [17], “Dose-dependent-effect”; in the data set with HeLa [18], “Dose-dependent-effect”; with HeLa [20] it was “Dose-dependent-effect”. Also, the Activity in the data set listed under Homo sapiens [21] was 20%; in the data set filed under Homo sapiens [22], 40%. The Kd in data set [10] is 33.8 µM. Also, the result in the data set on HeLa [11] was Active. In addition, the outcome with HeLa [19] was inactive.

For `CCn1c(=O)/c(=C2\Sc3ccccc3N2C)s/c1=C\c1cccc[n+]1C`, the result in data set [1] was inactive. Also, the Kd in [10] was 41 µM. For the same compound, the Activity entry in the data set with HeLa [23] is “Dose-dependent-effect”; in the data set filed under Homo sapiens [21] it was 30%; in the data set listed under Homo sapiens [22], 43%.

Take `CCCCNC(=O)C(c1cc(O)ccc1Br)N(CC(C)CC)C(=O)Cn1cc(-c2cccc(OC)c2)nn1` (stereo not given): the outcome in [1] was inactive.

With `CCCCNC(=O)C(c1ccccc1Br)N(Cc1ccccc1)C(=O)Cn1cc(CCC(C)C)nn1` (stereo not given), the outcome in data set [1] was inactive.

For `CCOC(=O)CN1C(=O)S/C(=C\c2ccc(O)c(O)c2)C1=O`, the IC50 in the data set with A549 is 32.3 µM; in the data set on HeLa [5], over 50 µM; with A-375, 16.6 µM. For the same compound, the result in the data set listed under Homo sapiens [24] was inactive.

Consider `CCCCNC(=O)C(c1ccccc1Br)N(CC(C)CC)C(=O)Cn1cc(CCC(C)C)nn1` (stereo not given), for which the result in data set [1] was inactive.

In the case of `CCCCNC(=O)C(c1ccc(C(F)(F)F)cc1)N(CCC)C(=O)Cn1cc(-c2cccc(C)c2)nn1` (stereo not given), the solubility entry in data set [25] is given as “Insoluble”.

In the case of `CCCCNC(=O)C(c1c(Br)ccnc1Cl)N(CC(C)CC)C(=O)Cn1cc(-c2cccc(O)c2)nn1` (stereo not given), the outcome in data set [1] was inactive.
